Assay results: ChEMBL document CHEMBL3232803, “Optimization of potency and pharmacokinetic properties of tetrahydroisoquinoline transient receptor potential melastatin 8 (TRPM8) antagonists” (J Med Chem, 2014)

Legend:
Assay type in all cases: ADME, organism-based
[1] = Oral bioavailability in Sprague-Dawley rat; settings: in vivo
Method in brief: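 Male Sprague−Dawley rats, n = 3 per group. Iv arm: fed animals, 2 mg/kg in DMSO. Oral arm: fasted animals, 5 or 10 mg/kg by gavage as a suspension in 5% Tween 80/Oraplus. Plasma sampled to 16 h, measured by LC-MS/MS, analysed noncompartmentally.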

[2] = Volume of distribution at steady state in Sprague-Dawley rat at 2 mg/kg, iv by LC-MS/MS analysis; parameters: dose 2 mg/kg, route intravenous; settings: in vivo, read-out: Vdss
Method in brief: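 Fed male Sprague−Dawley rats (n = 3) dosed iv at 2 mg/kg in DMSO. Plasma sampled up to 16 h, quantified by LC-MS/MS. Noncompartmental analysis of total plasma concentration-time data.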

[3] = Cmax in Sprague-Dawley rat at 5 mg/kg, po by LC-MS/MS analysis; parameters: dose 5 mg/kg, route oral; settings: in vivo
Method in brief: (§1)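 Fasted male Sprague−Dawley rats (n = 3) given oral gavage as a suspension in 5% Tween 80/Oraplus. Blood sampled up to 16 h post dose, plasma prepared by centrifugation and assayed by LC-MS/MS. Total plasma concentration-time data analysed by noncompartmental methods.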

[4] = AUC (0 to infinity) in Sprague-Dawley rat at 5 mg/kg, po by LC-MS/MS analysis; parameters: time infinity, dose 5 mg/kg, route oral; settings: plasma; method in brief: as §1
[5] = Oral bioavailability in Sprague-Dawley rat at 5 mg/kg by LC-MS/MS analysis; settings: in vivo; method in brief: as §1
[6] = Plasma concentration in unilateral cartoid artery cannulated Sprague-Dawley rat model at 3 mg/kg, po after […]; parameters: dose 3 mg/kg, route oral
[7] = Tmax in Sprague-Dawley rat at 5 mg/kg, po by LC-MS/MS analysis; parameters: dose 5 mg/kg, route oral; settings: in vivo; method in brief: as §1

Row | bioavailability [1] | Vd [2] | Cmax [3] | AUC(0-inf) [4] | bioavailability [5] | concentration at […] [6] | Tmax [7] | Structure (SMILES)
1 | 70% |  |  |  |  |  |  | N#Cc1ccc(NC(=O)N2CCc3cccnc3[C@H]2c2ccc(C(F)(F)F)cc2)cc1
2 |  | 2.7 L/kg | 1580 nM | 12 µM·h |  |  |  | C[C@H](NC(=O)N1CCc2cccnc2[C@H]1c1ccc(C(F)(F)F)cc1)C(F)(F)F
3 |  | 3 L/kg | 1670 nM | 12.1 µM·h | 67% |  |  | C[C@H](NC(=O)N1CCc2ccccc2[C@H]1c1ccc(C(F)(F)F)c(F)c1)C(F)(F)F
4 |  | 1.7 L/kg | 3860 nM | 71.9 µM·h | 51% | 1270 nM | 5.3 h | C[C@H](NC(=O)N1CCc2cccnc2[C@H]1c1ccc(C(F)(F)F)c(F)c1)C(F)(F)F
